Test [1] concerns the target T1, Retinal dehydrogenase 2 (Gallus gallus) (UniProt O93344).
T1 sequence (whole entry): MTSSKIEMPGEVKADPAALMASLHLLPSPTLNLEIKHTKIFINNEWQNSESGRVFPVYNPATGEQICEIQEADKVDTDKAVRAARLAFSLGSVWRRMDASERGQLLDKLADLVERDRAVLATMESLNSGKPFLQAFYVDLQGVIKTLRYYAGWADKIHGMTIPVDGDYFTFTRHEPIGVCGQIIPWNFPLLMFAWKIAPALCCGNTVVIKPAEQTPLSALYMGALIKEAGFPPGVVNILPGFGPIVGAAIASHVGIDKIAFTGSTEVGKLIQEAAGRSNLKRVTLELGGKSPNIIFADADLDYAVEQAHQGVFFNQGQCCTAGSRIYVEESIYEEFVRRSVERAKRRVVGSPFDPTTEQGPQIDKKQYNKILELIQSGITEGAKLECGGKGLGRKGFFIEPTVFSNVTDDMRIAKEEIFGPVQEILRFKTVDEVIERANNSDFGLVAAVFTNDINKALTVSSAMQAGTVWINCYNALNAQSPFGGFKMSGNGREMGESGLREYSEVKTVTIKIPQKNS
The experiment in a line: Inhibition of chick RALDH2 expressed in doxycycline-inducible HEK293 cells assessed as inhibition of ATRA synthesis at 0.05 uM after 24 hrs in presence of […]. It is filed as cell-based.

The target in test [2] is T1, Retinal dehydrogenase 2 (Gallus gallus). The experiment in a line: Inhibition of N-terminal His6-tagged recombinant chick RALDH2 expressed in Escherichia coli BL21(DE3) cells at 250 nM using RAL as substrate assessed as remaining activity preincubated for 80 mins followed by all-trans-retinaldehyde and substrate addition measured after 30 mins in presence of NAD+ by fluorescence assay. An outline of the steps: (§1)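 Chick RALDH2 (91 nM) pre-incubated with 250 nM inhibitor for 0–80 min at 37°C, alone or with 250 μM retinaldehyde or 250 μM NAD+. Reaction then started with the missing substrate and/or cofactor (250 μM retinaldehyde, 4 mM NAD), 30 min at 37°C. Fluorimetric NADH; % activity remaining. Triplicates.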

The subject of test [3] is HEK293. The experiment in a line: Cytotoxicity against doxycycline-inducible chicken RALDH2 expressing HEK293 cells by measuring DNA content after 24 hrs in presence of proteinase K by Pico-green dye-based fluorescence assay. It counts as functional, cell-based. To be noted: Homo sapiens, HEK293, 24 h. An outline of the steps:
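Doxycycline-induced (Dox)RALDH2-eGFP HEK293 cells treated with compound in low-serum DMEM. Homogenate aliquots taken before ultracentrifugation were digested with proteinase K (0.05% w/v in 10 mM EDTA, 0.1 M sodium phosphate pH 6.5) at 60°C overnight. DNA measured by PicoGreen fluorescence. Toxicity curves span 0.01–50 μM over 24 h. Two experiments, n = 5 per concentration.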

Test [4] addresses T1, Retinal dehydrogenase 2 (Gallus gallus). The experiment in a line: Inhibition of N-terminal His6-tagged recombinant chick RALDH2 expressed in Escherichia coli BL21(DE3) cells at 25 nM using RAL as substrate assessed as remaining activity preincubated for 20 mins followed by compound washout by ultrafiltration and subsequent addition of substrate and measured after 30 mins in presence of NADH by fluorescence assay (reference value: 100.0 +/- 11.57%). In a few lines: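 Chick RALDH2 (91 nM) pre-incubated 20 min with 0–50 nM inhibitor. Unbound inhibitor removed by ultrafiltration before adding 250 μM retinaldehyde and 4 mM NAD+, 30 min at 37°C. NADH measured fluorimetrically. Activity expressed as % of vehicle. Triplicates; one-way ANOVA with Bonferroni test.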

Test [5] has the same target. The experiment in a line: Inhibition of N-terminal His6-tagged recombinant chick RALDH2 expressed in Escherichia coli BL21(DE3) cells at 250 nM using RAL as substrate assessed as remaining activity preincubated for 5 mins followed by all-trans-retinaldehyde and substrate addition measured after 30 mins in presence of NAD+ by fluorescence assay. In a few lines: as §1

For test [6], the species on record is Gallus gallus. Kind of test: Inhibition of N-terminal His6-tagged recombinant chick RALDH3 expressed in Escherichia coli BL21(DE3) cells at 500 nM using RAL as substrate assessed as Vmax preincubated for 20 mins followed by substrate addition and measured after 30 mins in presence of NADH by fluorescence assay (reference value: 107.3 +/- 15.97 pmol/microM/min).

Test [7] is filed under the species Gallus gallus. The experiment in a line: Inhibition of N-terminal His6-tagged recombinant chick RALDH3 expressed in Escherichia coli BL21(DE3) cells at 500 nM using RAL as substrate assessed as Km preincubated for 20 mins followed by substrate addition and measured after 30 mins in presence of NADH by fluorescence assay (reference value: 84.45 +/- 30.99 microM).

For orientation: inhibition means how much of the control response was suppressed. One may read the IC50 as the concentration needed to halve the response being measured. The term Km denotes the substrate concentration at which the rate is half of its maximum. Consider `CC1=C(/C=C/C(C)=C/C=C/C(C)=C/C(=O)C(Cl)Cl)C(C)(C)CCC1`, for which the inhibition in test [1] is 42%. For the same compound, the Activity turned out to be 16.5% in test [2], 33% in test [4] and 39.2% in test [5]. Further, the concentration for half-maximal inhibition (IC50) in test [3] worked out at 2940 nM. Further, in test [6], the Vmax came to 21.6 pmol/µM/min. Besides, the Michaelis constant (Km) in test [7] was 26.9 µM.

The values above are taken from ChEMBL document CHEMBL4261642, “Design, synthesis, and ex vivo evaluation of a selective inhibitor for retinaldehyde dehydrogenase enzymes” (Bioorg Med Chem, 2018).
